Numbering of substitutions follows the chain as printed.
Tests used:
Settings in all cases: stereoisomer not certain
O10R2 I170L = tested on: T1, O10R2 I170L
T1 sequence (whole entry): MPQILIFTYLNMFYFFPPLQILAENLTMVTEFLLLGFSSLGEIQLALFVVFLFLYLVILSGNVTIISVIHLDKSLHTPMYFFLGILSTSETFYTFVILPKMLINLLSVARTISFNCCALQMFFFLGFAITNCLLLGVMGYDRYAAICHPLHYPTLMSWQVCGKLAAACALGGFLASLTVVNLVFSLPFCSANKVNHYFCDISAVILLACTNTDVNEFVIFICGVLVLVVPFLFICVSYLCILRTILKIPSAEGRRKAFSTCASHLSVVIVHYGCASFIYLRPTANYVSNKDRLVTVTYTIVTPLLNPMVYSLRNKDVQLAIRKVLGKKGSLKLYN
In short: (§1)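 Whether a receptor–molecule pair is responsive (active) rests on the original authors' judgment that its measured signal was statistically different from baseline. Pairs without that judgment are non-responsive (inactive). Sources used varied assay methods, commonly transient luciferase assays in mammalian cell lines.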

O10T2 I137M = tested on: T2, O10T2 I137M
T2 sequence (whole entry): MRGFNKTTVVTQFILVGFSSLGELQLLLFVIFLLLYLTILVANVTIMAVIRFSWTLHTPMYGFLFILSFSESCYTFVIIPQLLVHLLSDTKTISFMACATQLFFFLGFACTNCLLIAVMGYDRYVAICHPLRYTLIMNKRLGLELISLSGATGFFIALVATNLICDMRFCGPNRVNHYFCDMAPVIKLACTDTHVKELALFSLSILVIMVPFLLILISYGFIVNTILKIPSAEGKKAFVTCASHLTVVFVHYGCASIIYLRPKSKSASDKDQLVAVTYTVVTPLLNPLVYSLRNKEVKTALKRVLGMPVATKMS
In short: as §1

O10V1 Q123R = tested on: T3, O10V1 Q123R
T3 sequence (whole entry): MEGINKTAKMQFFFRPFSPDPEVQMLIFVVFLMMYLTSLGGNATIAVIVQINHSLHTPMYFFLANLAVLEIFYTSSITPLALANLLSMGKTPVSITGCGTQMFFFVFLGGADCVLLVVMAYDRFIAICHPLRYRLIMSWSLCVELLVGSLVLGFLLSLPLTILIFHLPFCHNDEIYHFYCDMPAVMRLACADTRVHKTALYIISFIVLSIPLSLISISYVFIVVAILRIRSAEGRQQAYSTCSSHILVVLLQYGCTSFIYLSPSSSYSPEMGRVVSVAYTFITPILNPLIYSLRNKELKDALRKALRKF
In short: as §1

O10X1 N4T R181S = tested on: T4, O10X1 N4T R181S
T4 sequence (whole entry): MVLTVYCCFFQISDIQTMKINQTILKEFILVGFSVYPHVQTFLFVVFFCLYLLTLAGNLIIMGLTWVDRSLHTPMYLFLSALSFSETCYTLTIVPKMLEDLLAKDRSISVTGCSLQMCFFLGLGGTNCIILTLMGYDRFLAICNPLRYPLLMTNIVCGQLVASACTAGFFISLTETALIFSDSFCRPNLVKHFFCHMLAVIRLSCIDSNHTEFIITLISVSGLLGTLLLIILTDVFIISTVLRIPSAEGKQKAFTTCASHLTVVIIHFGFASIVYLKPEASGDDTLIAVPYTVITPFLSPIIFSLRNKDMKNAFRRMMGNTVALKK
In short: as §1

O11G2 F3I I99N V116I = tested on: T5, O11G2 F3I I99N V116I
T5 sequence (whole entry): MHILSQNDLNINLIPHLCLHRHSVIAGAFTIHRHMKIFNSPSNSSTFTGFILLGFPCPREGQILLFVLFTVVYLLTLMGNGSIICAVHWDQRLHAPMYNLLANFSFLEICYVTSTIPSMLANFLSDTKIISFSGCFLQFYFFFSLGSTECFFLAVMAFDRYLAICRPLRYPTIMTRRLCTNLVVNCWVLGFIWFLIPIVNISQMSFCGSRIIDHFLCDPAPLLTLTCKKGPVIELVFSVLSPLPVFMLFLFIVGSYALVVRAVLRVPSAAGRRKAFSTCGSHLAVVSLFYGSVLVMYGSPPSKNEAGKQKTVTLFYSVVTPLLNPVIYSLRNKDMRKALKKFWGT
In short: as §1

O11H1 M240V = tested on: T6, O11H1 M240V
T6 sequence (whole entry): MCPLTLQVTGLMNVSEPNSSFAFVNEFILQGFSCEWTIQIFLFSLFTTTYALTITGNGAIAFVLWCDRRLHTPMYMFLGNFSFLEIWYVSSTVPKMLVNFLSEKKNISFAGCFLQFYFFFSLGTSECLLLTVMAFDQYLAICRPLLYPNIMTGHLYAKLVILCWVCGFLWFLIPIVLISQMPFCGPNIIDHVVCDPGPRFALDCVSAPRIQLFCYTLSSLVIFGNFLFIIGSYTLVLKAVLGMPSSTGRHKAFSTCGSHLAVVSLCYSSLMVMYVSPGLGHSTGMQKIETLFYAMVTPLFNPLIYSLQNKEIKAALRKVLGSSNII
In short: as §1

O11H6 I107T = tested on: T7, O11H6 I107T
T7 sequence (whole entry): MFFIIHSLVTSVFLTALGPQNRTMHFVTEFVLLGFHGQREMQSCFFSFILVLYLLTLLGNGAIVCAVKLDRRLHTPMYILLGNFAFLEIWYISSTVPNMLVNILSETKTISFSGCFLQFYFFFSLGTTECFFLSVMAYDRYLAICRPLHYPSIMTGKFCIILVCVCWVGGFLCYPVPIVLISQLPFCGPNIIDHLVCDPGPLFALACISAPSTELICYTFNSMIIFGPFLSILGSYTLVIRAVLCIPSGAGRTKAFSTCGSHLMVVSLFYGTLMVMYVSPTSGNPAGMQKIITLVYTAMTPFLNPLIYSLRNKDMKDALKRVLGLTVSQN
In short: as §1

O11HC C156Y V240M = tested on: T8, O11HC C156Y V240M
T8 sequence (whole entry): T6 sequence (whole entry) with S33T, R68W, V240M
In short: as §1

O12D2 S104F = tested on: T9, O12D2 S104F
T9 sequence (whole entry): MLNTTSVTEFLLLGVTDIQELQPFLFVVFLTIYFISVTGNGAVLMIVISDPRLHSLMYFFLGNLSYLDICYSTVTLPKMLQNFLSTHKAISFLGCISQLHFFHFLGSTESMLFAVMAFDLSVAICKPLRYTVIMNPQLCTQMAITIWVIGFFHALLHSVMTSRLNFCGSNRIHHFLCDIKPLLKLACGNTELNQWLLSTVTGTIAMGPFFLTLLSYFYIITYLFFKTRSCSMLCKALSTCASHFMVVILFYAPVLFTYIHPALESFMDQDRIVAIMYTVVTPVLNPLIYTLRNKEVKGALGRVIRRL
In short: as §1

O13C2 H6Q = tested on: T10, O13C2 H6Q
T10 sequence (whole entry): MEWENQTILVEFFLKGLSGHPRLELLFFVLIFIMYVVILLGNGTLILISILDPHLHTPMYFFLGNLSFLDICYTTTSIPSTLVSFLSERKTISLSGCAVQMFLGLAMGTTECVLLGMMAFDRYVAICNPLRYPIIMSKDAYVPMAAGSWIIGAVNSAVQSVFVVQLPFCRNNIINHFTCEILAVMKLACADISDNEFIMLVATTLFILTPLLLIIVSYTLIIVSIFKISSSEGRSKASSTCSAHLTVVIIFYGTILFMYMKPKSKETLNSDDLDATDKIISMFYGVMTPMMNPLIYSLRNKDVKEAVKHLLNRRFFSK
In short: as §1

Measured: odorant receptor agonist call;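 also: active if original authors judged signal statistically different from baseline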

Cc1cnc(C)c(C)n1
inactive: all assays above

CC1=NC(C)C(C)S1 (stereo not given)
inactive: all assays above

CCC1OC(C)=C(O)C1=O (stereo not given)
inactive: all assays above

CC1=C(O)C(=O)OC1C (stereo not given)
inactive: all assays above

CCCC(S)CCOC(C)=O (stereo not given)
inactive: all assays above

CCC1OC(=O)C(O)=C1C (stereo not given)
inactive: all assays above

CCCCCCC=CCCC=O
inactive: all assays above

CC1=C(O)C(=O)C(C)O1 (stereo not given)
inactive: all assays above

From the M2OR odorant receptor database
